Experimental data: ChEMBL document CHEMBL1275449, “Potent in vitro antifungal activities of naturally occurring acetylenic acids” (Antimicrob Agents Chemother, 2008)
Activity calls are given as the source filed them. The rule behind the calls is not given here.

Key:
[1] = test system: Candida albicans; assay: Antifungal activity against Candida albicans ATCC 32354 after 48 hrs by CLSI method; assay type: functional, organism-based; conditions: ATCC 32354, 48 h
Procedure, shortened: (§1)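 CLSI broth microdilution. Colonies from 24–72 h SD agar suspended in saline and sized by OD630 standard curve. Inoculum 1.5 × 10³ CFU/ml (final) in RPMI 1640 (0.2% dextrose, 0.03% glutamine, 0.165 M MOPS, pH 7.0). Twofold dilutions (11 levels) from 20% DMSO-saline, in duplicate. 35°C for 48 h, OD530 read before and after. IC50 fitted from % growth. MIC: no detectable growth. MFC: subculture onto SD agar.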

[2] = test system: Trichophyton rubrum; assay: Antifungal activity against Trichophyton rubrum ATCC MYA-4438 at 162.1 uM after 5 days by CLSI method; assay type: functional, organism-based
[3] = test system: Pichia kudriavzevii; assay: Antifungal activity against Candida krusei ATCC 6258 after 48 hrs by CLSI method; assay type: functional, organism-based; conditions: ATCC 6258, 48 h
Procedure, shortened: (§2)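 Candida inocula came from 24–72-h SD agar colonies suspended in saline. They were diluted by OD630 standard curve into RPMI 1640 (0.2% dextrose, 0.03% glutamine, 0.165 M MOPS, pH 7.0) to 1.5 × 10³ CFU/ml. Compounds were run as 11 twofold dilutions in 20% DMSO-saline, in duplicate, at 35°C for 48 h, with OD530 read before and after. Percent growth at the top concentration, IC50, MIC, and MFC (SD agar plating) were derived.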

[4] = test system: BT-549; assay: Cytotoxicity against human BT549 cells up to 32 uM by neutral red method; assay type: cell-based
Procedure, shortened: (§3)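 Neutral red uptake cytotoxicity, top concentration 32 μM.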

[5] = test system: Candida albicans; assay: Antifungal activity against Candida albicans ATCC 200955 at 162.1 uM after 48 hrs by CLSI method; assay type: functional, organism-based; procedure, shortened: as §2
[6] = test system: SK-MEL; assay: Cytotoxicity against human SK-MEL cells up to 32 uM by neutral red method; assay type: cell-based; procedure, shortened: as §3
[7] = test system: Aspergillus fumigatus; assay: Antifungal activity against Aspergillus fumigatus ATCC 90906 at 162.1 uM after 48 hrs by CLSI method; assay type: functional, organism-based
[8] = test system: Aspergillus niger; assay: Antifungal activity against Aspergillus niger ATCC 16404 at 162.1 uM after 48 hrs by CLSI method; assay type: functional, organism-based
[9] = test system: Candida albicans; assay: Antifungal activity against Candida albicans ATCC 200955 after 48 hrs by CLSI method; assay type: functional, organism-based; conditions: ATCC 200955, 48 h; procedure, shortened: as §1
[10] = test system: LLC-PK1; assay: Cytotoxicity against pig LLC-PK1 cells up to 32 uM by neutral red method; assay type: cell-based, Sus scrofa; procedure, shortened: as §3
[11] = test system: Trichophyton mentagrophytes; assay: Antifungal activity against Trichophyton mentagrophytes ATCC MYA-4439 by CLSI method; assay type: functional, organism-based
Procedure, shortened: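 Growth scraped from 1- to 6-week-old potato dextrose slants and filtered through Miracloth. Diluted in 5% Alamar blue-RPMI 1640 (MOPS pH 7.0) to 2.7 × 10⁴ CFU/ml. Eleven twofold dilutions in duplicate. Fluorescence at 544 nm excitation/590 nm emission read before and after 35°C, 5 days. IC50 fitted from percent growth. MIC taken as no detectable growth; MFC from clear or blue wells plated on PD agar.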

[12] = test system: Candida albicans; assay: Antifungal activity against Candida albicans ATCC 14053 after 48 hrs by CLSI method; assay type: functional, organism-based; conditions: ATCC 14053, 48 h; procedure, shortened: as §1
[13] = test system: SK-OV-3; assay: Cytotoxicity against human SKOV3 cells up to 32 uM by neutral red method; assay type: cell-based; procedure, shortened: as §3
[14] = test system: Aspergillus fumigatus; assay: Antifungal activity against Aspergillus fumigatus ATCC 90906 after 48 h by CLSI method; conditions: ATCC 90906, 48 h
[15] = test system: Candida tropicalis; assay: Antifungal activity against Candida tropicalis ATCC 750 at 162.1 uM after 48 hrs by CLSI method; assay type: functional, organism-based
Procedure, shortened: (§4)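 Yeast suspensions made from 3-5 colonies off 24-72 h SD agar plates in saline. They were diluted by OD630 standard curve in RPMI 1640 (0.2% dextrose, 0.03% glutamine, 0.165 M MOPS, pH 7.0) to 1.5 × 10³ CFU/ml. Twofold dilutions (11 concentrations, 20% DMSO-saline) run in duplicate. OD530 read before and after 35°C, 48 h. Line values are top test concentrations; no-growth endpoints give MIC/MFC.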

[16] = test system: Candida albicans; assay: Antifungal activity against Fluconazole resistant Candida albicans clinical isolate 17 after 48 hrs by CLSI method; assay type: functional, organism-based; procedure, shortened: as §1
[17] = test system: Trichophyton mentagrophytes; assay: Antifungal activity against Trichophyton mentagrophytes ATCC 9533 at 162.1 uM after 5 days by CLSI method; assay type: functional, organism-based
[18] = test system: Cryptococcus neoformans; assay: Antifungal activity against Cryptococcus neoformans ATCC 90113 at 162.1 uM after 72 hrs by CLSI method; assay type: functional, organism-based
Procedure, shortened: (§5)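 SD broth replaced RPMI because growth in RPMI was poor; other CLSI conditions were kept. Inoculum was 1.5 × 10³ CFU/ml from colonies on SD agar, checked by plating. Twofold serial dilutions (11 concentrations) in 20% DMSO-saline were tested in duplicate. OD530 was read before and after incubation at 35°C for 72 h. Percent growth gave IC50; the MIC is the lowest concentration with no detectable growth.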

[19] = test system: Candida albicans; assay: Antifungal activity against Fluconazole resistant Candida albicans isolate 17 at 162.1 uM after 48 hrs by CLSI method; assay type: functional, organism-based
Procedure, shortened: (§6)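 Candida in CLSI broth microdilution. Saline colony suspension set to 1.5 × 10³ CFU/ml (final) in MOPS-buffered RPMI 1640, pH 7.0. Test agent given as twofold serial dilutions in 20% DMSO-saline, duplicate wells. 35°C for 48 h. Growth read as OD530 before and after incubation. Percent inhibition scored at the highest test concentration.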

[20] = test system: Candida albicans; assay: Antifungal activity against Candida albicans ATCC 90028 at 162.1 uM after 48 hrs by CLSI method; assay type: functional, organism-based; procedure, shortened: as §2
[21] = test system: Candida albicans; assay: Antifungal activity against Candida albicans ATCC 60193 after 48 hrs by CLSI method; assay type: functional, organism-based; conditions: ATCC 60193, 48 h; procedure, shortened: as §1
[22] = test system: Candida albicans; assay: Antifungal activity against Candida albicans ATCC 32354 at 162.1 uM after 48 hrs by CLSI method; assay type: functional, organism-based; procedure, shortened: as §2
[23] = test system: Aspergillus fumigatus; assay: Antifungal activity against Aspergillus fumigatus ATCC 204305 after 48 h by CLSI method; conditions: ATCC 204305, 48 h
[24] = test system: Candida albicans; assay: Antifungal activity against Candida albicans ATCC 14053 at 162.1 uM after 48 hrs by CLSI method; assay type: functional, organism-based
[25] = test system: Vero; assay: Cytotoxicity against African green monkey Vero cells up to 32 uM by neutral red method; assay type: cell-based; conditions: chlorocebus sabaeus; procedure, shortened: as §3
[26] = test system: Cryptococcus neoformans; assay: Antifungal activity against Cryptococcus neoformans ATCC 66031 at 162.1 uM after 72 hrs by CLSI method; assay type: functional, organism-based; procedure, shortened: as §5
[27] = test system: Candida parapsilosis; assay: Antifungal activity against Candida parapsilosis ATCC 22019 at 162.1 uM after 48 hrs by CLSI method; assay type: functional, organism-based; procedure, shortened: as §4
[28] = test system: Trichophyton mentagrophytes; assay: Antifungal activity against Trichophyton mentagrophytes ATCC MYA-4439 at 162.1 uM after 5 days by CLSI method; assay type: functional, organism-based
[29] = test system: Trichophyton rubrum; assay: Antifungal activity against Trichophyton rubrum ATCC 10218 at 162.1 uM after 5 days by CLSI method; assay type: functional, organism-based
[30] = test system: KB; assay: Cytotoxicity against human KB cells up to 32 uM by neutral red method; assay type: cell-based; procedure, shortened: as §3
[31] = test system: Candida albicans; assay: Antifungal activity against Fluconazole resistant Candida albicans isolate 1 at 162.1 uM after 48 hrs by CLSI method; assay type: functional, organism-based; procedure, shortened: as §6
[32] = test system: Nakaseomyces glabratus; assay: Antifungal activity against Candida glabrata ATCC 90030 at 162.1 uM after 48 hrs by CLSI method; assay type: functional, organism-based; procedure, shortened: as §2
[33] = test system: Candida albicans; assay: Antifungal activity against Candida albicans ATCC 60193 at 162.1 uM after 48 hrs by CLSI method; assay type: functional, organism-based; procedure, shortened: as §2
[34] = test system: Aspergillus flavus; assay: Antifungal activity against Aspergillus flavus ATCC 204304 at 162.1 uM after 48 hrs by CLSI method; assay type: functional, organism-based
[35] = test system: Pichia kudriavzevii; assay: Antifungal activity against Candida krusei ATCC 6258 at 162.1 uM after 48 hrs by CLSI method; assay type: functional, organism-based; procedure, shortened: as §2
[36] = test system: Candida albicans; assay: Antifungal activity against Fluconazole resistant Candida albicans clinical isolate 1 after 48 hrs by CLSI method; assay type: functional, organism-based; procedure, shortened: as §1
[37] = test system: Aspergillus fumigatus; assay: Antifungal activity against Aspergillus fumigatus ATCC 204305 at 162.1 uM after 48 hrs by CLSI method; assay type: functional, organism-based
[38] = test system: Candida albicans; assay: Antifungal activity against Candida albicans ATCC 90028 after 48 hrs by CLSI method; assay type: functional, organism-based; conditions: ATCC 90028, 48 h; procedure, shortened: as §1

SMILES: CCCCCCCCCCCCCC#CCCCCC(=O)O [6-ICOSYNOIC ACID]
- IC50 [1]: > 162 µM
- Activity [2]: inactive
- IC50 [3]: 106 µM
- Activity [4]: Non-toxic
- Activity [5]: inactive
- Activity [6]: Non-toxic
- Activity [7]: inactive
- Activity [8]: inactive
- IC50 [9]: 53.4 µM
- Activity [10]: Non-toxic
- IC50 [11]: > 162 µM
- IC50 [12]: > 162 µM
- Activity [13]: Non-toxic
- IC50 [14]: 81 µM
- Activity [15]: inactive
- IC50 [16]: 55 µM
- Activity [17]: inactive
- Activity [18]: inactive
- Activity [19]: inactive
- Activity [20]: inactive
- IC50 [21]: 81 µM
- Activity [22]: inactive
- IC50 [23]: 32.3 µM
- Activity [24]: inactive
- Activity [25]: Non-toxic
- Activity [26]: inactive
- Activity [27]: inactive
- Activity [28]: inactive
- Activity [29]: inactive
- Activity [30]: Non-toxic
- Activity [31]: inactive
- Activity [32]: inactive
- Activity [33]: inactive
- Activity [34]: inactive
- Activity [35]: inactive
- IC50 [36]: 86.6 µM
- Activity [37]: inactive
- IC50 [38]: 67.3 µM
